Assay outcomes from PubChem BioAssay.
Only a selection was taken, and hits are over-represented in it overall.
Lung fibro prol = blocks proliferation of human lung fibroblasts. LL 47 human lung fibroblast viability, ATP luminescence; active compounds read low. viability, % at 10 µM. 85,000 tested, 1.1% active. AID 719;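 active = viability at or below 50% in the single dose screen; inactive = viability above 50%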;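 note: compound exposure lasted 72 h before the ATP readout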
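test system = LL 47 human lung fibroblasts | amount = 1,150 fibroblasts seeded per well | medium = 15% FBS in IMEM | times = overnight cell rest, 72 h compound treatment at 37 °C | measured by = CellTiter-Glo luminescence measuring cellular ATP | read-out = viability percentage against median untreated-cell control | benchmarks = cell-only wells, no compound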
HUVEC inhibit = human endothelial cell proliferation inhibition; HUVEC proliferation, CellTiter-Glo luminescence, 72 h; active compounds read low; viability, % at 10 µM (by protocol); 86,000 tested, 1.1% active; AID 648;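 active = viability at or below 30%; inactive = viability above 30%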
H69AR growth 86K = blocks growth of human H69AR lung tumor cells; viability, % at 10 µM; AID 598; H69AR lung tumor viability, ATP luminescence, 72 h; active compounds read low; 85,000 tested, 6% active;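 active = viability at or below 40%; inactive = viability above 40%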;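 note: multidrug resistant small cell line overexpressing MRP-1 efflux transporter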
HCT116 bCat-KO = beta-catenin-lacking colon tumor cell growth suppression | 140,000 tested, 1.5% active | AID 818 | viability, % at 10 µM | HCT116 beta-catenin knockout viability, CellTiter-Glo, 60 h; active compounds read low;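 active = viability at or under a set limit, the compound median less 4 SD, cut at about 6% in these data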
HCT116 PTEN-null = suppresses growth of cells with PTEN deletion; HCT116 PTEN-null viability, CellTiter-Glo, 60 h; active compounds read low; viability, % at 10 µM; 140,000 tested, 1.2% active;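 active = viability at or below a set limit, 4 SD under the median of all tested compounds, cut at about 3.7% in these data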;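 note: PTEN knockout HCT116 line with beta catenin targeted HCT116 as companion control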
Each line names hits and unclear results; the compound was inactive in the other large screens.

CN(C)c1ccc(/C=C(\C#N)C(=O)Nc2nc3c(s2)CCN(Cc2ccccc2)C3)cc1	HUVEC inhibit 23.5, H69AR growth 86K 2.4
CN(C)c1cccc(C(=O)N/N=C/c2ccsc2)c1	none (no result: Lung fibro prol, HUVEC inhibit, H69AR growth 86K)
Cc1nc2ccccc2n1-c1nc(-c2ccco2)cc(C(F)(F)F)n1	HCT116 bCat-KO 3.1, HCT116 PTEN-null 2.7 (no result: Lung fibro prol, HUVEC inhibit, H69AR growth 86K)
O=C(CNc1ccc(C(F)(F)F)cc1[N+](=O)[O-])OCC(=O)c1ccccc1	none
CC(C)CNC(=O)c1cccc(NC(=O)Cc2ccc(Cl)cc2)c1	none (no result: Lung fibro prol, HUVEC inhibit, H69AR growth 86K)
Cc1cccn2c(=O)c(C=NCc3ccco3)c(Nc3ccc(Cl)cc3)nc12	H69AR growth 86K 23 (no result: HCT116 bCat-KO, HCT116 PTEN-null)
Cc1ccc(SCCOCCN2CCc3ccccc3C2)cc1	none (no result: Lung fibro prol, HUVEC inhibit, H69AR growth 86K)
Cc1ccc(C2CC(=O)NC(SCC(=O)Nc3nccs3)=C2C#N)cc1 (stereo unspecified)	none (no result: Lung fibro prol, HUVEC inhibit, H69AR growth 86K)
CCOC(=O)CS(=O)(=O)c1nc(-c2ccccc2)cc(C(F)(F)F)n1	Lung fibro prol 3.8, HUVEC inhibit 12, H69AR growth 86K 1.6
CCOC(=O)N1CCN(C(=O)CN(C2CCCCC2)S(=O)(=O)c2c(C)cc(C)cc2C)CC1	none
Cc1ccc(NC(=O)C2Cc3ccccc3CN2C(=O)c2ccccc2)cc1Cl (stereo unspecified)	none (no result: Lung fibro prol, HUVEC inhibit, H69AR growth 86K)
COc1cccc(C2=CC(c3cccs3)n3nnnc3N2)c1 (stereo unspecified)	H69AR growth 86K 14.9
CCCSc1nc2c(cnn2-c2ccc(C)cc2)c(=O)[nH]1	HUVEC inhibit 11, H69AR growth 86K 13
CCOC(=O)C1CCCN(C(=S)Nc2cccc(Cl)c2)C1 (stereo unspecified)	none (no result: Lung fibro prol, HUVEC inhibit, H69AR growth 86K)
Cc1oc(-c2cccc(Cl)c2)nc1CN1CCC(C(=O)NCc2ccco2)CC1	none
Cc1ccc(C23CC4CC(CC(CC(=O)N5CCOCC5)(C4)C2)C3)cc1	none
CC(C)C(NC(=O)C1CCCCC1)C(=O)NC1=NCCS1 (stereo unspecified)	none
CN(C(=O)c1cc(-n2cnnc2)ccc1Cl)c1ccccc1	none (no result: Lung fibro prol, HUVEC inhibit, H69AR growth 86K)
COc1ccc(C2N=C(N)N=C(N)N2c2ccccc2OC)cc1OC (stereo unspecified)	none
Cn1c(=O)c2c(ncn2CC(O)CO)n(C)c1=O (stereo unspecified)	none
COc1cc2[nH]c3c(N4CCN(c5ccccn5)CC4)ncnc3c2cc1OC	H69AR growth 86K 24, HCT116 PTEN-null 2.7
COCCCn1c(=N)c(C(=O)NCc2ccc3c(c2)OCO3)cc2c(=O)n3cccc(C)c3nc21	none (no result: HCT116 bCat-KO, HCT116 PTEN-null)
CCc1ccc(NC(=O)COC(=O)CCc2nc3cc(S(=O)(=O)N(CC)CC)ccc3n2C)cc1	none (no result: Lung fibro prol, HUVEC inhibit, H69AR growth 86K)
O=C(Nc1ccc(Cl)cc1-c1nc2ccccc2s1)c1ccco1	H69AR growth 86K 30
CCS(=O)(=O)CCSc1nc2ccccc2o1	none
CCOC(=O)C1=C(Cn2cnc3ccccc32)NC(=O)NC1c1cc(C)ccc1C (stereo unspecified)	H69AR growth 86K 16
COC(=O)C1=C(Cn2cnc3ccccc32)NC(=O)NC1c1cc(C)ccc1C (stereo unspecified)	none
CCOC(=O)c1cnc2c(C)cccc2c1NCc1ccco1	none
CCCCOC(C)n1cc(F)c(=O)[nH]c1=O (stereo unspecified)	none (no result: Lung fibro prol, HUVEC inhibit, H69AR growth 86K)
COc1cc(NCCCCCCCN)c2ncccc2c1	Lung fibro prol 23, HUVEC inhibit 3.1, HCT116 bCat-KO 1.7, HCT116 PTEN-null 2.3
O=S(=O)(CCSc1nc2ccccc2o1)c1nc2ccccc2s1	Lung fibro prol 6.2, HUVEC inhibit 12, HCT116 bCat-KO 5.1, HCT116 PTEN-null 3.5
N=c1c(C(=O)NCc2ccco2)cc2c(=O)n3ccccc3nc2n1Cc1ccccc1	none
CCc1nn(C(C)C(=O)NCCN2CCN(c3cccc(C)c3C)CC2)c(=O)c2cc3occc3n12 (stereo unspecified)	HCT116 bCat-KO 2.5 (no result: Lung fibro prol, HUVEC inhibit, H69AR growth 86K)
COc1ccccc1NC(=O)c1ccc(NC(=O)COC(=O)CCC2CCCC2)cc1	none (no result: Lung fibro prol, HUVEC inhibit, H69AR growth 86K)
COc1ccc(/C(N)=N/OC(=O)c2cccc([N+](=O)[O-])c2C)cc1OC	H69AR growth 86K 36.4
N#CCCN1CCN(Cc2cc(-c3ccccc3)ccc2O)CC1	none
CCOc1cc(N2CCOCC2)c(OCC)cc1NC(=O)c1cc(-c2ccco2)nc2ccccc12	Lung fibro prol 9.1, HUVEC inhibit 15, H69AR growth 86K 4.0
Cc1cnc(C(=O)Nc2cccc3cccnc23)cn1	Lung fibro prol 43, HUVEC inhibit 5.1, H69AR growth 86K 3.6
